# Source: ChEMBL document CHEMBL4145441, “Discovery of N-(5-((5-chloro-4-((2-(isopropylsulfonyl)phenyl)amino)pyrimidin-2-yl)amino)-4-methoxy-2-(4-methyl-1,4-diazepan-1-yl)phenyl)acrylamide (CHMFL-ALK/EGFR-050) as a potent ALK/EGFR dual kinase inhibitor capable of overcoming a variety of ALK/EGFR associated drug resistant mutants in NSCLC” (Eur J Med Chem, 2017)
# pIC50: −log10 of the molar value. The source made the active and inactive calls. The calls are words filed in the database; no cut-off is given here.
# Key:
# [1] = target: ALK tyrosine kinase receptor (Homo sapiens, UniProt Q9UM73, C1156Y); test: Inhibition of recombinant human N-terminal GST/His6-fused ALK C1156Y mutant expressed in Sf9 insect cells using Tyr 1 peptide as substrate after 1 hr by Z-LYTE assay
# Sequence of ALK tyrosine kinase receptor (Homo sapiens, UniProt Q9UM73, C1156Y) (Q9UM73 19-1620 C1156Y limits assumed): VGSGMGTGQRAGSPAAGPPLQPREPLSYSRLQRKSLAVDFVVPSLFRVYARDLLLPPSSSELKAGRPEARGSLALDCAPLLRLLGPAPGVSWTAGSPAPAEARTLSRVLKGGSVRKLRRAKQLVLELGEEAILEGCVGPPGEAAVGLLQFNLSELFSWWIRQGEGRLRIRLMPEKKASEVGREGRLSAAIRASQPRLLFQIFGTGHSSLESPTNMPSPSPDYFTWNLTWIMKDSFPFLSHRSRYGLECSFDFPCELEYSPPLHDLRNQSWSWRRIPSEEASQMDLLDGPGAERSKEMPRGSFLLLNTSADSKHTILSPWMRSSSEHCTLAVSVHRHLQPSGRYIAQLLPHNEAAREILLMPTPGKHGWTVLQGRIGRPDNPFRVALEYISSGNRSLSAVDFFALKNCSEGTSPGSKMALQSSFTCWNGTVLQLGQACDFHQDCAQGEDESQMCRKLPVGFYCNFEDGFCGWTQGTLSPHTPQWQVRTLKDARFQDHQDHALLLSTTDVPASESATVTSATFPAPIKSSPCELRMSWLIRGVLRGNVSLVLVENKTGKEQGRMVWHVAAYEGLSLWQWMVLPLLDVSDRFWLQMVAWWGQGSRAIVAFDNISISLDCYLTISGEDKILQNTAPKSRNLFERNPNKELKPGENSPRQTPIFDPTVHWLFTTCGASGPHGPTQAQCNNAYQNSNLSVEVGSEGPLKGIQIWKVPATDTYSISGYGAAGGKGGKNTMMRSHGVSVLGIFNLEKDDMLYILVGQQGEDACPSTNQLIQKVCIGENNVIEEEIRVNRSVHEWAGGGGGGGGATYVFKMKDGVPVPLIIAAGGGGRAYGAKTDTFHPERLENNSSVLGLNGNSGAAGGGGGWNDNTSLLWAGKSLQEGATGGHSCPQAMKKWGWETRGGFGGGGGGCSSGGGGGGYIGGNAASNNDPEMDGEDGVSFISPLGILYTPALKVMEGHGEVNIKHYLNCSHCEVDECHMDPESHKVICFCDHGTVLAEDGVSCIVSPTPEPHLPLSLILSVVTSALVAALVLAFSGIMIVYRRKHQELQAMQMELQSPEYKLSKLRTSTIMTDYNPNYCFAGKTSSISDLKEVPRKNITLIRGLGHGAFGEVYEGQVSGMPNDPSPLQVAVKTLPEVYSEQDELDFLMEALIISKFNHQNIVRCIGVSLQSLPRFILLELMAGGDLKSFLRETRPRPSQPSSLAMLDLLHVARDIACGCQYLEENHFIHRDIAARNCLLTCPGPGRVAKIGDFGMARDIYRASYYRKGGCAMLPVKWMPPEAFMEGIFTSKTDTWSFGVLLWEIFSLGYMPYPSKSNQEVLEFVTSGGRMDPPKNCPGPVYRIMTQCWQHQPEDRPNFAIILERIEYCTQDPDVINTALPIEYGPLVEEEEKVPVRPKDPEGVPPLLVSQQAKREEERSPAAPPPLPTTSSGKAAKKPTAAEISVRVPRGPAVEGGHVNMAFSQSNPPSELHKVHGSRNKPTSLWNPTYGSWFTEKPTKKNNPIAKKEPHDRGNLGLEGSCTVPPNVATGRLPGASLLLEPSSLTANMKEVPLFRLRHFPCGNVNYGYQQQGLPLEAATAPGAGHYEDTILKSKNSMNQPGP
# [2] = Antiproliferative activity against mouse BAF3 cells after 72 hrs by CellTiter-Glo assay; format: cell-based
# [3] = target: Epidermal growth factor receptor (Homo sapiens, UniProt P00533, L858R/T790M); test: Inhibition of recombinant human GST-tagged EGFR L858R/T790M mutant expressed in Baculovirus expression system using Tyr 4 peptide as substrate after 1 hr in presence of ATP by Z-LYTE assay
# [4] = Antiproliferative activity against CHO cells after 72 hrs by CellTiter-Glo assay; format: cell-based, Cricetulus griseus; conditions: chinese hamster
# [5] = Cmax in Sprague-Dawley rat at 1 mg/kg, iv; format: ADME, organism-based; parameters: dose 1 mg/kg, route intravenous; conditions: in vivo
# In short: (§1)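 Rats dosed once intravenously at 1 mg/kg or orally at 10 mg/kg. Plasma exposure parameters derived: AUC0-t, AUC0-∞, MRT(0-t), Cmax, Tmax, T1/2 and oral bioavailability (F%). Values reported as mean ± spread.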
# NCI-H3122 [6] = test: Antitumor activity against human NCI-H3122 cells xenografted in nu/nu mouse assessed as tumor growth inhibition at 20 mg/kg, po qd administered for 28 days; format: functional; conditions: 672 h, read-out: TGI
# [7] = target: Epidermal growth factor receptor (Homo sapiens, UniProt P00533, L858R); test: Inhibition of recombinant human GST-tagged EGFR L858R mutant expressed in Baculovirus expression system using Tyr 4 peptide as substrate after 1 hr in presence of ATP by Z-LYTE assay
# NCI-H1975 [8] = test: Antitumor activity against human NCI-H1975 cells xenografted in nu/nu mouse assessed as tumor weight at 10 mg/kg, po qd administered for 21 days (reference value: 6.05g)
# A549 = test: Antiproliferative activity against human A549 cells harboring wild-type EGFR after 72 hrs by CellTiter-Glo assay; format: functional; conditions: A549, 72 h
# NCI-H1975 [9] = test: Induction of apoptosis in human NCI-H1975 cells assessed as increase in cleaved caspase-3 expression level at 300 nM to 1 uM after 24 hrs by Western blot method; format: functional, cell-based
# NCI-H3122 [10] = test: Antitumor activity against human NCI-H3122 cells xenografted in po dosed nu/nu mouse assessed as tumor growth inhibition administered for 28 days; format: functional, organism-based
# [11] = target: T1, ALK tyrosine kinase receptor (Homo sapiens, UniProt Q9UM73)
# T1 sequence (Q9UM73 19-1620 limits assumed): as the sequence (Q9UM73 19-1620 C1156Y limits assumed) above, with Y1138C counted along it
# [12] = target: ALK tyrosine kinase receptor (Homo sapiens, UniProt Q9UM73, R1275Q); test: Inhibition of recombinant human N-terminal GST/His6-fused ALK R1275Q mutant expressed in Sf9 insect cells using Tyr 1 peptide as substrate after 1 hr by Z-LYTE assay
# Sequence of ALK tyrosine kinase receptor (Homo sapiens, UniProt Q9UM73, R1275Q) (Q9UM73 19-1620 R1275Q limits assumed): as the sequence (Q9UM73 19-1620 C1156Y limits assumed) above, with Y1138C, R1257Q counted along it
# [13] = target: T2, Epidermal growth factor receptor (Homo sapiens, UniProt P00533); test: Inhibition of EGFR in human A549 cells assessed as reduction in EGF-induced 4EBP1 phosphorylation at Thr37/46 site up to 3 uM after 4 hrs by immunoblotting method; format: cell-based
# T2 sequence (P00533 whole entry): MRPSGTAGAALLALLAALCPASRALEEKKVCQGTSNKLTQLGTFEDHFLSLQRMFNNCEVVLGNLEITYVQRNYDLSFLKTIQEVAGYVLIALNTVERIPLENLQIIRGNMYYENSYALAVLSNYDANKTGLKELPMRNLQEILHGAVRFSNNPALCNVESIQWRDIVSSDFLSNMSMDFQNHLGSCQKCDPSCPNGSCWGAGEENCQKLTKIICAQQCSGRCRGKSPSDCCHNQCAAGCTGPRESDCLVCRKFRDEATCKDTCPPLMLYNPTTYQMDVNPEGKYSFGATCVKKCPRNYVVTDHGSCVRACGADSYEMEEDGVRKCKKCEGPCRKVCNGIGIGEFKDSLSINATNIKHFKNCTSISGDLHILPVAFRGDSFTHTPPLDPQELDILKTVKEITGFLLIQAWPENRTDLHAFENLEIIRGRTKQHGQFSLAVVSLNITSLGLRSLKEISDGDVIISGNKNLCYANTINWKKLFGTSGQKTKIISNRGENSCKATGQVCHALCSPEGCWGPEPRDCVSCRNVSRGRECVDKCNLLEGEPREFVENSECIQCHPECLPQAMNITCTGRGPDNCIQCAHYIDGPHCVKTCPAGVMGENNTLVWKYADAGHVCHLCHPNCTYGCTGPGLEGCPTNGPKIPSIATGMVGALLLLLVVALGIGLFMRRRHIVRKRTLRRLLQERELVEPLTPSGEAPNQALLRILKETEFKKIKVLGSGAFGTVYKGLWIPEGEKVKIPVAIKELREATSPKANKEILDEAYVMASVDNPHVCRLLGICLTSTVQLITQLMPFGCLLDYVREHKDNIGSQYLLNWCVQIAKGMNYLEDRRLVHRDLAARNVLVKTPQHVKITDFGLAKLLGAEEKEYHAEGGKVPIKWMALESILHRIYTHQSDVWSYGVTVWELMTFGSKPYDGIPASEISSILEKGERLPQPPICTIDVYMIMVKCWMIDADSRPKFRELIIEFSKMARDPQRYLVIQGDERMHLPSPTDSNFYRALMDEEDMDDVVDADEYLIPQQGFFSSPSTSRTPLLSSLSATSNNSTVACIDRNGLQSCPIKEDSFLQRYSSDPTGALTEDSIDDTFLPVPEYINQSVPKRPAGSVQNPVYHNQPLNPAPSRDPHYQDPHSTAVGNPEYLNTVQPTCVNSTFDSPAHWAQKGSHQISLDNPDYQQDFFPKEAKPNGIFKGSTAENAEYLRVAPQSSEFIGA
# NCI-H2122 = test: Antiproliferative activity against human NCI-H2122 cells harboring wild-type EGFR after 72 hrs by CellTiter-Glo assay; format: functional; conditions: NCI-H2122, 72 h
# [14] = target: T2, Epidermal growth factor receptor; test: Inhibition of EGFR in human A549 cells assessed as reduction in EGF-induced eIF4E phosphorylation at Ser209 residue up to 3 uM after 4 hrs by immunoblotting method; format: cell-based
# [15] = target: T2, Epidermal growth factor receptor; test: Inhibition of EGFR in human A549 cells assessed as reduction in EGF-induced AKT phosphorylation at Thr308 residue up to 3 uM after 4 hrs by immunoblotting method; format: cell-based
# NCI-H3255 = test: Antiproliferative activity against human H3255 cells harboring EGFR L858R mutant after 72 hrs by CellTiter-Glo assay; format: functional; conditions: NCI-H3255, 72 h
# [16] = target: T1, ALK tyrosine kinase receptor; test: Inhibition of ALK in human NCI-H3122 cells harboring EML4-fused ALK assessed as reduction in ALK-induced ERK phosphorylation at Thr202/Tyr204 residues up to 3 uM after 2 hrs by immunoblot method; format: cell-based
# [17] = test system: Epidermal growth factor receptor (Homo sapiens), P00533 [L858R,T790M,C797S]; test: Inhibition of full length EGFR L858R/T790M/C797S mutant (unknown origin) expressed in mouse BAF3 cells assessed as decrease in cell proliferation after 72 hrs by CellTiter-Glo assay; format: cell-based
# Sequence of Epidermal growth factor receptor (Homo sapiens), P00533 [L858R,T790M,C797S] (P00533 whole entry T790M/C797S/L858R): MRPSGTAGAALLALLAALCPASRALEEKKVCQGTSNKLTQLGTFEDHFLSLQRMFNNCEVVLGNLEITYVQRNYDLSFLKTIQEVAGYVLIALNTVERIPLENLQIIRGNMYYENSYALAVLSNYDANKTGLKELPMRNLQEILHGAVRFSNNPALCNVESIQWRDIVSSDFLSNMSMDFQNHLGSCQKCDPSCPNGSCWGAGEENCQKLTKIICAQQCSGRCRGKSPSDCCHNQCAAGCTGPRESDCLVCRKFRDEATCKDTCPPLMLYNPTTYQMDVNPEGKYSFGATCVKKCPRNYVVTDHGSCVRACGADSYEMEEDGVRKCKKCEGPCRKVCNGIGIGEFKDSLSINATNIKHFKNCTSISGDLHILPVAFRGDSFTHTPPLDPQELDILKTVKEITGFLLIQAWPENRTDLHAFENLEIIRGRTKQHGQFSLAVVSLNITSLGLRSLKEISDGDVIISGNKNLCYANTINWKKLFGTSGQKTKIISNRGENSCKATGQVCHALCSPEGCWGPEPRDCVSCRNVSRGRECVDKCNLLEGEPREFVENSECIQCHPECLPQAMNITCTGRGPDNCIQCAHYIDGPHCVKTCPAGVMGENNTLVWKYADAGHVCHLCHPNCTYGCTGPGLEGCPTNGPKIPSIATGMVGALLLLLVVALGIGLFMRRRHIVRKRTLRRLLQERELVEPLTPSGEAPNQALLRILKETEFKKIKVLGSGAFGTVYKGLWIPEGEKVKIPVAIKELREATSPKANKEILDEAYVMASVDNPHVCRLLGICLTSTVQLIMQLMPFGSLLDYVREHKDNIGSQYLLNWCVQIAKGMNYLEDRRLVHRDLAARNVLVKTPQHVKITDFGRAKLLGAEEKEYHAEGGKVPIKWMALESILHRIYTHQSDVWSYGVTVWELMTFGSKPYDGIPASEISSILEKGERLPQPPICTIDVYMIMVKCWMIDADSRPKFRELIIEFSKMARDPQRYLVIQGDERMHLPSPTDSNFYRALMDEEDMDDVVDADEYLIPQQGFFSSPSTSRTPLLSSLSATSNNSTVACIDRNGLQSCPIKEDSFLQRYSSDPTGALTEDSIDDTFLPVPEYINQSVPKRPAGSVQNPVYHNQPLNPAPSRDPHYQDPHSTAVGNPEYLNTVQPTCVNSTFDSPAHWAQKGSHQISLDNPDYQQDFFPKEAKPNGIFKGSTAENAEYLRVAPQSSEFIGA
# [18] = Half life in Sprague-Dawley rat at 1 mg/kg, iv; format: ADME, organism-based; conditions: in vivo; in short: as §1
# Mus musculus = test: Toxicity in nu/nu mouse xenografted with human NCI-H3122 cells assessed as change in body weight at 10 to 40 mg/kg, po qd administered for 28 days; format: organism-based; conditions: in vivo, 672 h
# [19] = target: T2, Epidermal growth factor receptor; test: Inhibition of EGFR in human NCI-H1975 cells assessed as inhibition of ERK-1/2 phosphorylation at Thr202/Tyr204 residues at 30 nM after 4 hrs by immunoblotting method; format: cell-based
# PC-9 = test: Antiproliferative activity against human PC9 cells harboring EGFR del19 mutant after 72 hrs by CellTiter-Glo assay; format: functional; conditions: PC-9, 72 h
# [20] = target: ALK tyrosine kinase receptor (Homo sapiens, UniProt Q9UM73, F1174L); test: Inhibition of recombinant human N-terminal GST/His6-fused ALK F1174L mutant expressed in Sf9 insect cells using Tyr 1 peptide as substrate after 1 hr by Z-LYTE assay
# Sequence of ALK tyrosine kinase receptor (Homo sapiens, UniProt Q9UM73, F1174L) (Q9UM73 19-1620 F1174L limits assumed): as the sequence (Q9UM73 19-1620 C1156Y limits assumed) above, with Y1138C, F1156L counted along it
# [21] = MRT (0 to t) in Sprague-Dawley rat at 10 mg/kg, po; format: ADME, organism-based; conditions: in vivo
# In short: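 Pharmacokinetics in rats given a single dose either intravenously at 1 mg/kg or orally at 10 mg/kg. Plasma parameters derived include AUC0-t, AUC0-∞, MRT(0-t), Cmax, Tmax, T1/2 and oral F (%).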
# HCC827 = test: Antiproliferative activity against human HCC827 cells harboring EGFR del19 mutant after 72 hrs by CellTiter-Glo assay; format: functional; conditions: HCC827, 72 h
# NCI-H1975 [22] = test: Antitumor activity against human NCI-H1975 cells xenografted in po dosed nu/nu mouse assessed as decrease in cell proliferation administered for 21 days by Ki67 staining-based immunohistochemical analysis
# [23] = AUC (0 to infinity) in Sprague-Dawley rat at 1 mg/kg, iv; format: ADME, organism-based; parameters: dose 1 mg/kg, route intravenous, time infinity; conditions: in vivo; in short: as §1
# [24] = AUC (0 to infinity) in Sprague-Dawley rat at 10 mg/kg, po; format: ADME, organism-based; parameters: dose 10 mg/kg, route oral, time infinity; conditions: in vivo; in short: as §1
# NCI-H1975 [25] = test: Growth inhibition of human NCI-H1975 cells after 72 hrs by CellTiter-Glo assay; format: functional; conditions: NCI-H1975, 72 h
# In short: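 Antiproliferative GI50 against H1975 and H3122 cells; each GI50 value obtained from triplicate testing.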
# [26] = target: T2, Epidermal growth factor receptor; test: Inhibition of EGFR phosphorylation at Y1068 in human NCI-H1975 cells at 30 nM after 4 hrs by immunoblotting method; format: cell-based
structure (smiles),measurement,setting,value
C=CC(=O)Nc1cc(Nc2ncc(Cl)c(Nc3ccccc3S(=O)(=O)C(C)C)n2)c(OC)cc1N1CCCN(C)CC1,pIC50,[1],9.00
same,GI50 at 72 h,[2],1200 nM
same,pIC50,[3],8.44
same,GI50 at 72 h,[4],1800 nM
same,Cmax,[5],1490 ng/mL
same,inhibition in vivo at 20 mg/kg,NCI-H3122 [6],68.3%
same,pIC50,[7],7.08
same,Activity,NCI-H1975 [8],1.58 g
same,GI50,A549,5.6 µM
same,Activity,NCI-H1975 [9],Active
same,TGI,NCI-H3122 [10],Dose-dependent effect
same,GI50,[11],1 nM
same,pIC50,[12],9.09
same,inhibition,[13],inactive
same,GI50,NCI-H2122,1800 nM
same,inhibition,[14],inactive
same,inhibition,[15],inactive
same,GI50,NCI-H3255,31 nM
same,inhibition,[16],Active
same,GI50,[17],1100 nM
same,half-life,[18],59.5 min
same,Activity,Mus musculus,Non-Toxic
same,inhibition,[19],Active
same,GI50,PC-9,15 nM
same,pIC50,[20],9.04
same,MRT last,[21],4.12 h
same,GI50,HCC827,6.2 nM
same,Activity,NCI-H1975 [22],Dose-dependent effect
same,AUC(0-inf),[23],720 ng·h/mL
same,AUC(0-inf),[24],1300 ng·h/mL
same,GI50,NCI-H1975 [25],15 nM
same,inhibition,[26],Active
